{"data": "Experimental data from different studies", "organism": "Staphylococcus aureus", "note": "Compare with care: the assays were run in different laboratories."}
{"SMILES": "Clc1ccc(C2(c3ccc(-c4cn[nH]c4)cc3)CCNCC2)cc1", "assay": "microbial growth", "test system": "NCTC8325", "measurement": "MIC", "result": "> 30 µM"}
{"SMILES": "O=C1NC(=S)S/C1=C\\c1ccc(-c2ccc(N(c3ccccc3)c3ccccc3)cc2)c2ccccc12", "assay": "microbial killing, broth dilution", "test system": "ATCC6538", "measurement": "MBC", "result": "> 1000 µg/mL"}
{"SMILES": "COc1c(N2C[C@@H]3CCCN[C@@H]3C2)c(F)cc2c(=O)c(C(=O)O)cn(C3CC3)c12", "assay": "microbial growth", "test system": "ATCC700699", "measurement": "MIC90", "result": "0.24 µg/mL"}
{"SMILES": "Cc1cc(C)c(NC(=O)Nc2ccc3c(c2)OC(F)(F)O3)c(C)c1", "assay": "microbial growth", "test system": "NCTC8325", "measurement": "MIC", "result": "> 100 µM"}
{"SMILES": "Cc1nn(-c2nc3ccc(Br)cc3s2)c2c1C(=O)c1ccccc1-2", "assay": "microbial growth, well diffusion", "test system": "NCIM5021", "conditions": "1000 µg/mL", "measurement": "inhibition zone", "result": "12 mm"}
{"SMILES": "O=C1NC(=S)S/C1=C\\c1c2ccccc2c(-c2ccc(N(c3ccccc3)c3ccccc3)cc2)c2ccccc12", "assay": "microbial killing, broth dilution", "test system": "ATCC43300", "measurement": "MBC", "result": "> 1000 µg/mL"}
{"SMILES": "[H]/N=C(/N)N[C@H]1[C@H](O)[C@@H](O)[C@H](O[C@@H]2O[C@@H](C)[C@](O)(C=O)[C@H]2O[C@@H]2O[C@@H](CO)[C@H](O)[C@@H](O)[C@@H]2NC)[C@@H](N/C(N)=N\\[H])[C@@H]1O", "assay": "microbial growth, well diffusion", "test system": "NCIM5021", "conditions": "250 µg/mL", "measurement": "inhibition zone", "result": "22 mm"}
{"SMILES": "CCOc1ccc(-c2nc3ccc(C)cc3[nH]2)cc1", "assay": "microbial growth, broth dilution", "test system": "ATCC29213 MSSA", "measurement": "MIC", "result": "128 µg/mL"}
{"SMILES": "Cc1nc(Nc2ncc(C(=O)Nc3c(C)cccc3Cl)s2)cc(N2CCN(CCO)CC2)n1", "assay": "microbial growth", "test system": "NCTC8325", "measurement": "MIC", "result": "> 30 µM"}
{"SMILES": "COC(=O)/C(=C1/OC(=O)C(c2ccccc2)=C1O)c1ccccc1", "assay": "microbial growth", "test system": "ATCC6538", "measurement": "IC50", "result": "32 µM"}
{"SMILES": "CC(C)c1nn(-c2nc3ccc(Cl)cc3s2)c2c1C(=O)c1ccccc1-2", "assay": "microbial growth, well diffusion", "test system": "NCIM5021", "conditions": "500 µg/mL", "measurement": "inhibition zone", "result": "11 mm"}
{"SMILES": "O=C1NC(=S)S/C1=C\\c1ccc(-c2ccc(N(c3ccccc3)c3ccccc3)cc2)cc1", "assay": "microbial killing, broth dilution", "test system": "ATCC6538", "measurement": "MBC", "result": "> 1000 µg/mL"}
{"SMILES": "CCN(CCO)CCCOc1ccc2c(Nc3cc(CC(=O)Nc4cccc(F)c4)[nH]n3)ncnc2c1", "assay": "microbial growth", "test system": "NCTC8325", "measurement": "MIC", "result": "> 30 µM"}
{"SMILES": "COc1ccc2nc(-n3nc(C)c4c3-c3ccccc3C4=O)sc2c1", "assay": "microbial growth, well diffusion", "test system": "NCIM5021", "conditions": "250 µg/mL", "measurement": "inhibition zone", "result": "12 mm"}
{"SMILES": "CNC(=O)c1cc(Oc2ccc(NC(=O)NC34CC5CC(CC(C5)C3)C4)cc2)ccn1", "assay": "microbial growth", "test system": "NCTC8325", "measurement": "MIC", "result": "> 100 µM"}
{"SMILES": "Cc1nn(-c2nc3ccc(Cl)cc3s2)c2c1C(=O)c1ccccc1-2", "assay": "microbial growth, well diffusion", "test system": "NCIM5021", "conditions": "250 µg/mL", "measurement": "inhibition zone", "result": "10 mm"}
{"SMILES": "CN[C@H](CC(C)C)C(=O)N[C@H]1C(=O)N[C@@H](CC(N)=O)C(=O)N[C@H]2C(=O)N[C@H]3C(=O)N[C@H](C(=O)N[C@H](C(=O)O)c4cc(O)cc(O)c4-c4cc3ccc4O)[C@H](O)c3ccc(c(Cl)c3)Oc3cc2cc(c3O[C@@H]2O[C@H](CO)[C@@H](O)[C@H](O)[C@H]2O[C@H]2C[C@](C)(N)[C@H](O)[C@H](C)O2)Oc2ccc(cc2Cl)[C@H]1O", "assay": "microbial growth, disc diffusion", "test system": "ATCC29213", "conditions": "125 µg/disc, 24 h", "measurement": "inhibition zone", "result": "20 mm"}
{"SMILES": "O=C(Sc1cccccc1=O)c1ccc(C(F)(F)F)cc1", "assay": "microbial growth, broth dilution", "test system": "ATCC29213", "measurement": "MIC80", "result": "> 100 µM"}
{"SMILES": "Cc1ccc2nc(-n3nc(CC(C)C)c4c3-c3ccccc3C4=O)sc2c1", "assay": "microbial growth, well diffusion", "test system": "NCIM5021", "conditions": "125 µg/mL", "measurement": "inhibition zone", "result": "11 mm"}
{"SMILES": "CC(C)c1ccc(O)c(=O)cc1", "assay": "microbial growth, broth dilution", "test system": "ATCC29213", "measurement": "MIC80", "result": "66.7 µM"}
{"SMILES": "C#CCCCCCCCCCCCC(O)CC(O)CO (stereo not drawn)", "assay": "microbial growth, broth dilution", "test system": "ATCC33591 MRSA", "conditions": "drug-resistant strain", "measurement": "IC50", "result": "86.3 µg/mL"}
{"SMILES": "O=c1cccccc1Sc1cccccc1=O", "assay": "microbial growth, broth dilution", "test system": "ATCC29213", "measurement": "MIC80", "result": "> 100 µM"}
{"SMILES": "O=C(O)CN1C(=O)/C(=C/c2ccc(-c3ccc(N(c4ccccc4)c4ccccc4)cc3)c3ccccc23)SC1=S", "assay": "microbial killing, broth dilution", "test system": "ATCC6538", "measurement": "MBC", "result": "> 1000 µg/mL"}
{"SMILES": "O=C(Cc1ccc(Cl)c(C(F)(F)F)c1)Nc1ccc2c(c1)OC(F)(F)O2", "assay": "microbial growth", "test system": "NCTC8325", "conditions": "24 h", "measurement": "MIC", "result": "> 100 µM"}
{"SMILES": "O=C(O)CN1C(=O)/C(=C/c2c3ccccc3c(-c3ccc(N(c4ccccc4)c4ccccc4)cc3)c3ccccc23)NC1=S", "assay": "microbial killing, broth dilution", "test system": "ATCC25923", "measurement": "MBC", "result": "> 1000 µg/mL"}
{"SMILES": "Cc1nn(-c2nc3ccccc3s2)c2c1C(=O)c1ccccc1-2", "assay": "microbial growth, well diffusion", "test system": "NCIM5021", "conditions": "125 µg/mL", "measurement": "inhibition zone", "result": "9 mm"}
{"SMILES": "CCCCCCCCCCCCCC(O)CC(O)CO (stereo not drawn)", "assay": "microbial growth, broth dilution", "test system": "ATCC29213", "measurement": "IC50", "result": "17.2 µg/mL"}
{"SMILES": "CC(=O)Oc1cccc2c1[nH]c1c(C3=C[C@@]4(O)CC/C=C\\CCCCN5CC[C@@H]3[C@]3(C[C@@H]6/C=C\\CCCCN6[C@H]34)C5)nccc12", "assay": "microbial growth", "test system": "MRSA", "conditions": "drug-resistant strain", "measurement": "IC50", "result": "0.45 µg/mL"}
{"SMILES": "O=C(Sc1cccccc1=O)c1ccccc1C(F)(F)F", "assay": "microbial growth, broth dilution", "test system": "ATCC29213", "measurement": "MIC80", "result": "100 µM"}
{"SMILES": "C=CCCCCCCCCCCCC(O)CC(O)CO (stereo not drawn)", "assay": "microbial growth, broth dilution", "test system": "ATCC29213", "measurement": "IC50", "result": "> 200 µg/mL"}
{"SMILES": "CC1(C)S[C@@H]2[C@H](NC(=O)[C@H](N)c3ccccc3)C(=O)N2[C@H]1C(=O)O", "assay": "microbial growth, agar dilution", "test system": "ATCC25923", "conditions": "26.93 µM", "measurement": "inhibition", "result": "100%"}
{"SMILES": "O=C(O)CN1C(=O)/C(=C/c2ccc(-c3ccc(N(c4ccccc4)c4ccccc4)cc3)cc2)SC1=S", "assay": "microbial killing, broth dilution", "test system": "ATCC6538", "measurement": "MBC", "result": "7.8 µg/mL"}
{"SMILES": "C[C@@H]1CCN(C(=O)CC#N)C[C@@H]1N(C)c1ncnc2[nH]ccc12", "assay": "microbial growth", "test system": "NCTC8325", "measurement": "MIC", "result": "> 30 µM"}
{"SMILES": "CCOC(=O)C1=C(C)N2NC(C)(c3ccccc3O)N(C(Cc3c[nH]c4ccccc34)C(=O)O)C2=NC1c1ccc(Cl)cc1 (stereo not drawn)", "assay": "microbial growth", "test system": "ATCC25923", "conditions": "15 µg/mL, 24 h", "measurement": "inhibition zone", "result": "30 mm"}
{"SMILES": "C#CCCCCC(=O)N1CCN(c2ccccc2)CC1", "assay": "microbial growth", "test system": "NCTC8325", "measurement": "MIC", "result": "> 100 µM"}
{"SMILES": "O=C1NC(=S)N/C1=C\\c1ccc(-c2ccc(N(c3ccccc3)c3ccccc3)cc2)c2ccccc12", "assay": "microbial killing, broth dilution", "test system": "ATCC43300", "measurement": "MBC", "result": "> 1000 µg/mL"}
{"SMILES": "CC(C)Cc1nn(-c2nc3ccc(Cl)cc3s2)c2c1C(=O)c1ccccc1-2", "assay": "microbial growth, well diffusion", "test system": "NCIM5021", "conditions": "250 µg/mL", "measurement": "inhibition zone", "result": "10 mm"}
{"SMILES": "O=C(O)CN1C(=O)/C(=C/c2ccc(-c3ccc(N(c4ccccc4)c4ccccc4)cc3)c3ccccc23)NC1=S", "assay": "microbial killing, broth dilution", "test system": "ATCC25923", "measurement": "MBC", "result": "> 1000 µg/mL"}
{"SMILES": "O=c1cccccc1SSc1cccccc1=O", "assay": "microbial growth, broth dilution", "test system": "ATCC29213", "measurement": "MIC80", "result": "> 100 µM"}
